{"source": "ChEMBL document CHEMBL2346557", "about": "(Bioorg Med Chem, 2013)", "key": {"[1]": {"assay": "Tmax in Sprague-Dawley rat at 50 mg/kg, po", "format": "ADME, organism-based", "set-up": "dose 50 mg/kg, route oral", "details": "in vivo", "method_in_brief": "(§1)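 Sprague–Dawley rats (n = 3) were dosed orally with an emulsion in 30% Labrafil. Blood was sampled from 0 to 24 h (0, 5, 15, 30 min; 1, 2, 4, 8, 24 h). Bioavailability was derived against the IV arm.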"}, "Cytochrome P450 3A4": {"molecular_target": "Cytochrome P450 3A4 (Homo sapiens, UniProt P08684)", "sequence (P08684 whole entry)": "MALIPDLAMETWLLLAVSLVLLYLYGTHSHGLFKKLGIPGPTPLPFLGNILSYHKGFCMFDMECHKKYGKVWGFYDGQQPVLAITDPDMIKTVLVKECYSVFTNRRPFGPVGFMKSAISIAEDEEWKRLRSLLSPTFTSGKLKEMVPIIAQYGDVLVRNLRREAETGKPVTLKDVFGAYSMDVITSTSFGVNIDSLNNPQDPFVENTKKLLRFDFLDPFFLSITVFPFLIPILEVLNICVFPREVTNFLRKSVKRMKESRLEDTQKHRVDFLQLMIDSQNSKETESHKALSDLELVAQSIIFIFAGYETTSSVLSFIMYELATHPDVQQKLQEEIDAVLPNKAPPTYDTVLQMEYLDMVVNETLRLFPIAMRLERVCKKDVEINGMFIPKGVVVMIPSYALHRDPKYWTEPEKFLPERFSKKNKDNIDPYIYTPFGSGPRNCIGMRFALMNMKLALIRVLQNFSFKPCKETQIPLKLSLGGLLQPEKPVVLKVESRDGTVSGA", "assay": "Inhibition of CYP3A4 (unknown origin)", "format": "ADME"}, "[2]": {"assay": "Clearance in CD1 mouse at 10 mg/kg, iv", "format": "ADME, organism-based", "set-up": "dose 10 mg/kg, route intravenous", "details": "in vivo", "method_in_brief": "(§2)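 CD1 mice (n = 3 per compound) given 10 mg/kg as a single tail-vein injection in a pH 7.0 solution of 10% ethanol plus PEG400 (some compounds also with 10% DMSO). Blood was sampled at 0, 5, 15 and 30 min and 1, 2, 4, 8 and 24 h. Parameters were derived from the plasma concentration–time profiles.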"}, "[3]": {"assay": "Terminal half life in Sprague-Dawley rat at 50 mg/kg, po", "format": "ADME, organism-based", "set-up": "dose 50 mg/kg, route oral", "details": "in vivo, read-out: beta t1/2 (converted)", "method_in_brief": "as §1"}, "[4]": {"assay": "AUClast in CD1 mouse at 10 mg/kg, iv", "format": "ADME, organism-based", "set-up": "time 0 - last, dose 10 mg/kg, route intravenous", "details": "plasma", "method_in_brief": "as §2"}, "Rattus norvegicus [5]": {"test_system": "Rattus norvegicus", "assay": "Total unbound AUC (0 to infinity) in Sprague-Dawley rat at 50 mg/kg, po", "format": "ADME, organism-based", "set-up": "dose 50 mg/kg, route oral", "details": "in vivo", "method_in_brief": "as §1"}, "Mus musculus [6]": {"test_system": "Mus musculus", "assay": "Total unbound AUC (0 to infinity) in CD1 mouse at 50 mg/kg, po", "format": "ADME, organism-based", "set-up": "dose 50 mg/kg, route oral", "details": "in vivo"}, "Rattus norvegicus [7]": {"test_system": "Rattus norvegicus", "assay": "Total unbound AUC (0 to infinity) in Sprague-Dawley rat at 10 mg/kg, iv", "format": "ADME, organism-based", "set-up": "dose 10 mg/kg, route intravenous", "details": "in vivo"}, "[8]": {"assay": "Terminal half life in CD1 mouse at 10 mg/kg, iv", "format": "ADME, organism-based", "set-up": "dose 10 mg/kg, route intravenous", "details": "in vivo, read-out: beta t1/2 (converted)", "method_in_brief": "as §2"}, "[9]": {"assay": "AUClast in CD1 mouse at 50 mg/kg, po", "format": "ADME, organism-based", "set-up": "time 0 - last, dose 50 mg/kg, route oral", "details": "plasma", "method_in_brief": "(§3)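 CD1 mice (n = 3 per compound) were dosed orally at 50 mg/kg as an aqueous emulsion in 30% Labrafil. Blood was drawn at 0, 5, 15 and 30 min and 1, 2, 4, 8 and 24 h. Bioavailability and other parameters were calculated from the plasma profiles and compared against the intravenous arm.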"}, "Salmonella typhimurium": {"test_system": "Salmonella typhimurium", "assay": "Genotoxicity in Salmonella typhimurium by Ames test", "format": "toxicity, organism-based", "details": "salmonella enterica subsp. enterica serovar typhimurium"}, "C2C12": {"test_system": "C2C12", "assay": "Cytotoxicity against mouse C2C12 cells assessed as cell viability at 0.01 to 100 ug/mL after 24 hrs by MTT assay", "format": "cell-based", "details": "c2c12, 24 h", "method_in_brief": "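MTT viability run on C2C12 cells grown and treated alongside the NF-κB reporter plates, with drug at 0.01–100 µg/ml and DMSO vehicle. Viability is expressed as percent of untreated cells. A one-way repeated-measures ANOVA tested for a concentration effect.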"}, "[10]": {"assay": "Terminal half life in Sprague-Dawley rat at 10 mg/kg, iv", "format": "ADME, organism-based", "set-up": "dose 10 mg/kg, route intravenous", "details": "in vivo, read-out: beta t1/2 (converted)"}, "[11]": {"assay": "Volume of distribution at steady state in Sprague-Dawley rat at 10 mg/kg, iv", "format": "ADME, organism-based", "set-up": "dose 10 mg/kg, route intravenous", "details": "in vivo, read-out: Vdss"}, "[12]": {"assay": "Clearance in beagle dog at 10 mg/kg, iv", "format": "ADME, organism-based, Canis lupus familiaris", "set-up": "dose 10 mg/kg, route intravenous", "details": "in vivo"}, "[13]": {"assay": "Metabolic stability in rat liver microsomes assessed as compound ramaining at 2 uM measured at 1 hr", "format": "ADME, Microsome", "details": "read-out: Stability", "method_in_brief": "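Rat liver microsomes at 0.5 mg/mL final, with 5 mM MgCl2 and 5 mM PBS. The reaction was started with 1 mM NADPH final and run at 37 °C. The negative control used water in place of NADPH; verapamil was the positive control. Read-out was % parent remaining at 1 h.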"}, "[14]": {"assay": "Volume of distribution at steady state in beagle dog at 10 mg/kg, iv", "format": "ADME, organism-based, Canis lupus familiaris", "set-up": "dose 10 mg/kg, route intravenous", "details": "in vivo, read-out: Vdss"}, "[15]": {"assay": "Terminal half life in beagle dog at 30 mg/kg, po", "format": "ADME, organism-based, Canis lupus familiaris", "set-up": "dose 30 mg/kg, route oral", "details": "in vivo, read-out: beta t1/2 (converted)", "method_in_brief": "(§4)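 Beagles (n = 3) were given an oral emulsion in 30% Labrafil. Blood was collected at 0, 5, 15 and 30 min and at 1, 2, 4, 8 and 24 h. Bioavailability was derived relative to IV dosing.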"}, "Canis familiaris [16]": {"test_system": "Canis familiaris", "assay": "Oral bioavailability in beagle dog at 30 mg/kg", "format": "ADME, organism-based, Canis lupus familiaris", "details": "in vivo", "method_in_brief": "as §4"}, "Cytochrome P450 2C9": {"molecular_target": "Cytochrome P450 2C9 (Homo sapiens, UniProt P11712)", "sequence (P11712 whole entry)": "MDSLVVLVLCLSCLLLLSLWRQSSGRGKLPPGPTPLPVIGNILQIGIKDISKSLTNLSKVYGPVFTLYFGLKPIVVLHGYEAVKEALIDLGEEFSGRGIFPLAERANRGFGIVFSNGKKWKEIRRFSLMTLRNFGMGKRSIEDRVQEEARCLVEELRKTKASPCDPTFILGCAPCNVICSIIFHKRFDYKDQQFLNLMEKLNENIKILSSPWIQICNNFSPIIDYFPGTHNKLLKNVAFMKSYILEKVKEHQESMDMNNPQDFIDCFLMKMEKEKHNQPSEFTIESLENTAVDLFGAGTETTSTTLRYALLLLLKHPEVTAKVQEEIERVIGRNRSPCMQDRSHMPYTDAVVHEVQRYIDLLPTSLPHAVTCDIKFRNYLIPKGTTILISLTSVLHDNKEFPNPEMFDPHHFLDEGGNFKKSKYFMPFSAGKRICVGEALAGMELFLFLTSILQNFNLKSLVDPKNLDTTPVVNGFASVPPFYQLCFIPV", "assay": "Inhibition of CYP2C9 (unknown origin)", "format": "ADME"}, "[17]": {"assay": "Terminal half life in CD1 mouse at 50 mg/kg, po", "format": "ADME, organism-based", "set-up": "dose 50 mg/kg, route oral", "details": "in vivo, read-out: beta t1/2 (converted)", "method_in_brief": "as §3"}, "Mus musculus [18]": {"test_system": "Mus musculus", "assay": "Total unbound AUC (0 to infinity) in CD1 mouse at 10 mg/kg, iv", "format": "ADME, organism-based", "set-up": "dose 10 mg/kg, route intravenous", "details": "in vivo"}, "[19]": {"assay": "Tmax in CD1 mouse at 10 mg/kg, iv", "format": "ADME, organism-based", "set-up": "dose 10 mg/kg, route intravenous", "details": "in vivo", "method_in_brief": "as §2"}, "[20]": {"assay": "Metabolic stability in mouse liver microsomes assessed as compound remaining at 2 uM measured at 1 hr", "format": "ADME, Microsome", "details": "read-out: Stability", "method_in_brief": "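Liver microsomes (human, or male monkey, dog, rat or mouse) at 0.5 mg/mL final with 2 µM compound, 5 mM MgCl2 and 5 mM PBS. The reaction was started with 1 mM NADPH and run at 37 °C. Verapamil was the positive control; water replaced NADPH in the negative control. Read-out was percent parent remaining at 1 h.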"}, "Canis familiaris [21]": {"test_system": "Canis familiaris", "assay": "Total unbound AUC (0 to infinity) in beagle dog at 30 mg/kg, po", "format": "ADME, organism-based, Canis lupus familiaris", "set-up": "dose 30 mg/kg, route oral", "details": "in vivo", "method_in_brief": "as §4"}, "[22]": {"assay": "Mean residence time in CD1 mouse at 10 mg/kg, iv", "format": "ADME, organism-based", "set-up": "dose 10 mg/kg, route intravenous", "details": "in vivo", "method_in_brief": "as §2"}, "[23]": {"molecular_target": "T1, Glucocorticoid receptor (Homo sapiens) (UniProt P04150)", "T1 sequence (whole entry)": "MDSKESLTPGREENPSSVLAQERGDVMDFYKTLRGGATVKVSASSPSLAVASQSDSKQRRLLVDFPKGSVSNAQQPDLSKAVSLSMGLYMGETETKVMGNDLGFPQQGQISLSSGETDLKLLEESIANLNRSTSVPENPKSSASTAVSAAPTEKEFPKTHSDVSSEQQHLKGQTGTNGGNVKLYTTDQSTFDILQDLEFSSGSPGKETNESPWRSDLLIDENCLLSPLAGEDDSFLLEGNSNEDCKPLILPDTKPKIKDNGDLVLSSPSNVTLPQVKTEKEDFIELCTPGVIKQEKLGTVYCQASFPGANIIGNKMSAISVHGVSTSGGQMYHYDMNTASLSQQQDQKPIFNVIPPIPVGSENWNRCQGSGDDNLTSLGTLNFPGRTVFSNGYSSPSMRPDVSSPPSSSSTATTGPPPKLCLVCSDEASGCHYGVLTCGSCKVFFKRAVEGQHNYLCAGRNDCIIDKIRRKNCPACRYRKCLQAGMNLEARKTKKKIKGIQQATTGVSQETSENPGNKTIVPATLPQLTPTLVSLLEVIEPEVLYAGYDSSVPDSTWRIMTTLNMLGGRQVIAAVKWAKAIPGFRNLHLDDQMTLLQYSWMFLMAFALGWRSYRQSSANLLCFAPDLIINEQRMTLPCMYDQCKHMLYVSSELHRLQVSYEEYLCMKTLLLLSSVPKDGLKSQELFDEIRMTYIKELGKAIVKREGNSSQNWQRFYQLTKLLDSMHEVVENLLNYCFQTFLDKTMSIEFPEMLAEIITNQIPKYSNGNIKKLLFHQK", "assay": "Transactivation of glucocorticoid receptor in HEK293 cells co-transfected with GRE assessed as induction of GRE-dependent gene expression at 100 ug/ml after 6 hrs by luciferase reporter gene assay", "format": "cell-based", "method_in_brief": "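HEK-293 cells stably transfected with a GRE-driven luciferase reporter were exposed to drug at 0.01–100 μg/ml for 6 h. Cells were washed with PBS and lysed, and luciferase activity was measured by luminometer.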"}, "Cytochrome P450 2D6": {"molecular_target": "Cytochrome P450 2D6 (Homo sapiens, UniProt P10635)", "sequence (P10635 whole entry)": "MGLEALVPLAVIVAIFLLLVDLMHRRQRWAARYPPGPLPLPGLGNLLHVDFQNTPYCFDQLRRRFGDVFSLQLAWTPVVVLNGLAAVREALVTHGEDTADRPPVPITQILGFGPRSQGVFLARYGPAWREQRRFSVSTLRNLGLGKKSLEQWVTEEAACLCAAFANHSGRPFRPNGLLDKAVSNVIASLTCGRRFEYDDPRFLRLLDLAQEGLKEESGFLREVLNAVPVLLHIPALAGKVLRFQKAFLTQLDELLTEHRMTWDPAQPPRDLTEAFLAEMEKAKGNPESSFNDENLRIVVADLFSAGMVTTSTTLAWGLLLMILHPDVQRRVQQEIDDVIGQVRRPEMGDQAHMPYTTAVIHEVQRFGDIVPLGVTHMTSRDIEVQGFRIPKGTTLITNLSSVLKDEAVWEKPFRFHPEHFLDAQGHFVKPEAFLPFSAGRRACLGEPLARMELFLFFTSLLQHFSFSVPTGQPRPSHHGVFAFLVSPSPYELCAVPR", "assay": "Inhibition of CYP2D6 (unknown origin)", "format": "ADME"}}, "note": "Active and inactive are the calls of the source. No cut-off for these calls is given here."}
{"smiles": "C[C@@H]1C[C@H]2[C@@H]3CCC4=CC(=O)C=C[C@]4(C)C3=CC[C@]2(C)[C@@]1(O)C(=O)CO", "note": "[VAMOROLONE]", "values": [{"measurement": "Tmax", "setting": "[1]", "result": 240, "unit": "min"}, {"measurement": "IC50", "setting": "Cytochrome P450 3A4", "result": "> 50", "unit": "µM"}, {"measurement": "clearance", "setting": "[2]", "result": 18.8, "unit": "mL/min/kg"}, {"measurement": "half-life", "setting": "[3]", "result": 137, "unit": "min"}, {"measurement": "AUC(0-t)", "setting": "[4]", "result": 8840, "unit": "ng·h/mL"}, {"measurement": "fAUC", "setting": "Rattus norvegicus [5]", "result": 19937, "unit": "ng·h/mL"}, {"measurement": "fAUC", "setting": "Mus musculus [6]", "result": 32932, "unit": "ng·h/mL"}, {"measurement": "fAUC", "setting": "Rattus norvegicus [7]", "result": 8339, "unit": "ng·h/mL"}, {"measurement": "half-life", "setting": "[8]", "result": 21.2, "unit": "min"}, {"measurement": "AUC(0-t)", "setting": "[9]", "result": 32900, "unit": "ng·h/mL"}, {"measurement": "Activity", "setting": "Salmonella typhimurium", "result": "Non-toxic"}, {"measurement": "Activity", "setting": "C2C12", "result": "Non-toxic"}, {"measurement": "half-life", "setting": "[10]", "result": 34.8, "unit": "min"}, {"measurement": "Vd", "setting": "[11]", "result": 0.77, "unit": "L/kg"}, {"measurement": "clearance", "setting": "[12]", "result": 24.7, "unit": "mL/min/kg"}, {"measurement": "remaining at 1 h, 2 µM", "setting": "[13]", "result": 35.4, "unit": "%"}, {"measurement": "Vd", "setting": "[14]", "result": 1.93, "unit": "L/kg"}, {"measurement": "half-life", "setting": "[15]", "result": 135, "unit": "min"}, {"measurement": "F", "setting": "Canis familiaris [16]", "result": 53.2, "unit": "%"}, {"measurement": "IC50", "setting": "Cytochrome P450 2C9", "result": "> 50", "unit": "µM"}, {"measurement": "half-life", "setting": "[17]", "result": 40.7, "unit": "min"}, {"measurement": "fAUC", "setting": "Mus musculus [18]", "result": 8842, "unit": "ng·h/mL"}, {"measurement": "Tmax", "setting": "[19]", "result": 5, "unit": "min"}, {"measurement": "remaining at 1 h, 2 µM", "setting": "[20]", "result": 88.8, "unit": "%"}, {"measurement": "fAUC", "setting": "Canis familiaris [21]", "result": 10844, "unit": "ng·h/mL"}, {"measurement": "MRT", "setting": "[22]", "result": 40, "unit": "min"}, {"measurement": "Activity", "setting": "[23]", "result": "inactive"}, {"measurement": "IC50", "setting": "Cytochrome P450 2D6", "result": "> 50", "unit": "µM"}]}
